Test results from ChEMBL document CHEMBL1671834, “Novel 3-aryl indoles as progesterone receptor antagonists for uterine fibroids” (ACS Med Chem Lett, 2011).
The source made the active and inactive calls. No cut-off for these calls is given here.

How the values were obtained:
Progesterone receptor [1] = target: T1, Progesterone receptor (Homo sapiens, UniProt P06401); assay: Displacement of [3H]methyltrienolone from human progesterone receptor expressed in HEK293 cells; assay type: cell-based
T1 sequence (P06401 whole entry): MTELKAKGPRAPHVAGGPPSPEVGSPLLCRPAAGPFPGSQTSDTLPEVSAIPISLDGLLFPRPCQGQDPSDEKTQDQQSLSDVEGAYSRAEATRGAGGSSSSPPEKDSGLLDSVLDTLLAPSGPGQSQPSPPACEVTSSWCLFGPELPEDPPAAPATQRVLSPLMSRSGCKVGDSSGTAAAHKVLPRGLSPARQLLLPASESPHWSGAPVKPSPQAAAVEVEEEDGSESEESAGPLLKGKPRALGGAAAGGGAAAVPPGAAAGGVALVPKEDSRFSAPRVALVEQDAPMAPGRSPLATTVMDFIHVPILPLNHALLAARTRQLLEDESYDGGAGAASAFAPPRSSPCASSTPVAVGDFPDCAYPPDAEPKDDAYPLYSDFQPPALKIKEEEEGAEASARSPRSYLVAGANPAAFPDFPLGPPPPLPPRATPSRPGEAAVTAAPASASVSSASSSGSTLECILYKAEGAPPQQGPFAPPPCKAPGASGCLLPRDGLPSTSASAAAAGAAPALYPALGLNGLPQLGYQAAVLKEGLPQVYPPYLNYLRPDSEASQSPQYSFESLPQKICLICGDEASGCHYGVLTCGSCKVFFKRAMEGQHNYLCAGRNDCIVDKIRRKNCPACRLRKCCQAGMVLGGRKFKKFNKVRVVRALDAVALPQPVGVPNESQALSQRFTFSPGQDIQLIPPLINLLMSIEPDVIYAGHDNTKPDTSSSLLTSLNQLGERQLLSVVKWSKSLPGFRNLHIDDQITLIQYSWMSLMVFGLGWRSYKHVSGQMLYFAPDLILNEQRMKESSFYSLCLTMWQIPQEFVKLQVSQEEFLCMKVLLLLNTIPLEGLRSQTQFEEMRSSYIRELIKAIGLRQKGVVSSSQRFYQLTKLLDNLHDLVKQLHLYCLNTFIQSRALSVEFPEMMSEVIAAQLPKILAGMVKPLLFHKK
Summary of the method: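 Competitive binding to recombinant full-length human receptors against tritium-labelled standards. Values are geometric means of at least duplicate determinations.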

Androgen receptor = target: T2, Androgen receptor (Homo sapiens, UniProt P10275); assay: Displacement of [3H]methyltrienolone from human androgen receptor expressed in HEK293 cells; assay type: cell-based
T2 sequence (P10275 whole entry): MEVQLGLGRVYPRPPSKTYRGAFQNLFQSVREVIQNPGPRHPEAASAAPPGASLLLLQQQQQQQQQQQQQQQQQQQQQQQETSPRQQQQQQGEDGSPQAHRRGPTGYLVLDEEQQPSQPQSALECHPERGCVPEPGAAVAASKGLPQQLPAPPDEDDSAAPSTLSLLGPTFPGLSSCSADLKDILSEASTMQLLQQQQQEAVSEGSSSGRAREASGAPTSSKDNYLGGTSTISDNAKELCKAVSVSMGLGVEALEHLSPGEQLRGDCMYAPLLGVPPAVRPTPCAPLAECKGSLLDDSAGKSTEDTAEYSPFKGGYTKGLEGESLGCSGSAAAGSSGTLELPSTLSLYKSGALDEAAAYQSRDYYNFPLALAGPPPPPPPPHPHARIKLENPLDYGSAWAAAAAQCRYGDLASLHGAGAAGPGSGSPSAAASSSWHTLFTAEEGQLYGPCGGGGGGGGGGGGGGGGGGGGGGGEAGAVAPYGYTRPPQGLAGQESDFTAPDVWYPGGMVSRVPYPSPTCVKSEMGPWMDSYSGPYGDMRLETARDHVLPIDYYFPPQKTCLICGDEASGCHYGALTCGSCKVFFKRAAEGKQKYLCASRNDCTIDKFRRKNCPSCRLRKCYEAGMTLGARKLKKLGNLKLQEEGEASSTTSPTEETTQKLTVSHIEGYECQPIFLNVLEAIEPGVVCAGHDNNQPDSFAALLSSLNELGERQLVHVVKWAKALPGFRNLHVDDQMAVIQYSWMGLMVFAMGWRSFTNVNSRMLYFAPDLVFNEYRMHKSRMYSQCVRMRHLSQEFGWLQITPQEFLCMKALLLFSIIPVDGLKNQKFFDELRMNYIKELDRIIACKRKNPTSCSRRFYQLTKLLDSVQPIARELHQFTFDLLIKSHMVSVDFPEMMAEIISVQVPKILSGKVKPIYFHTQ

Progesterone receptor [2] = target: T1, Progesterone receptor; assay: Antagonist activity at human progesterone receptor expressed in HEK293 cells assessed as inhibition of […]-induced transcriptional activity by GRE-driven luciferase reporter gene assay; assay type: functional, cell-based
Summary of the method: (§1)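 Transcription assay in HEK293 cells cotransfected with full-length human receptor. Values are geometric means of at least duplicate determinations.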

[3] = target: T3, Progesterone receptor (Homo sapiens) (UniProt P06401); assay: Antagonist activity at human progesterone receptor expressed in HEK293 cells assessed as inhibition of […]-induced transcriptional activity by GRE-driven luciferase reporter gene assay relative to untreated control; assay type: functional, cell-based; set-up: concentration or dose not given beside the values; settings: concentration not given here; summary of the method: as §1
T3 sequence (whole entry): T1 sequence (P06401 whole entry)

[4] = target: T4, Mineralocorticoid receptor (Homo sapiens) (UniProt P08235); assay: Antagonist activity at human mineralocorticoid receptor expressed in HEK293 cells assessed as inhibition of […]-induced transcriptional activity by GRE-driven luciferase reporter gene assay relative to untreated control; assay type: functional, cell-based; set-up: concentration or dose not given beside the values; settings: concentration not given here; summary of the method: as §1
T4 sequence (whole entry): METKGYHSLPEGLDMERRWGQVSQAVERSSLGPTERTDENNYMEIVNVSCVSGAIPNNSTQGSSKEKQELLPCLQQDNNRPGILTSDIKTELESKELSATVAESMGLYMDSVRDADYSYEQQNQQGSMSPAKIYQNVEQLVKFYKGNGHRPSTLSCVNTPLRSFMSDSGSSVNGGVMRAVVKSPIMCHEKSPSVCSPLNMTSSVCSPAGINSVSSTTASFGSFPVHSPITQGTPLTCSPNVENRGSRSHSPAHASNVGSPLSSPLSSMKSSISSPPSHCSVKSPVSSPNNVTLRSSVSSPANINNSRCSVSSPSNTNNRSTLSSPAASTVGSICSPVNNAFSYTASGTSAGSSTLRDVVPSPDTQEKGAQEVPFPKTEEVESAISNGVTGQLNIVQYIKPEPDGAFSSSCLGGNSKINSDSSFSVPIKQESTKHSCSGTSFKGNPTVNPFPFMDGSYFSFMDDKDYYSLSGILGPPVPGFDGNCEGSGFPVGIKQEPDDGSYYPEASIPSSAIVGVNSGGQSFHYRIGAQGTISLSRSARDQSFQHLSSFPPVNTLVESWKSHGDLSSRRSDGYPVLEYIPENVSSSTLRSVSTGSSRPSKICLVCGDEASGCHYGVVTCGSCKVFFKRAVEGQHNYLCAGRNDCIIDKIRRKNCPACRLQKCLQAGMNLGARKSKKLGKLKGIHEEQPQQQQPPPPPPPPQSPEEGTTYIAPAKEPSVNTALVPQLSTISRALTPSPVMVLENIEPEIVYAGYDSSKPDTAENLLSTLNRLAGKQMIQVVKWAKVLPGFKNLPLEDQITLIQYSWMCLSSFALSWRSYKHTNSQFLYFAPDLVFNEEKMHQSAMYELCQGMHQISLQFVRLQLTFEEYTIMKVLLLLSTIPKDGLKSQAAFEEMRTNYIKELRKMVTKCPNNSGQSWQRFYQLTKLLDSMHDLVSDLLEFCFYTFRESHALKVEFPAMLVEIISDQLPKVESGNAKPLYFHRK

Oryctolagus cuniculus [5] = assay: Antagonist activity at progesterone receptor in estrogen-primed immature New Zealand White rabbit assessed as inhibition of progesterone-induced endometrial transformation at 1 mg/kg, sc by McPhail assay; assay type: functional, organism-based; set-up: dose 1 mg/kg
Summary of the method: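 Immature rabbits primed with estrogen, given progesterone 1 mg/kg with test compound at various sc doses. Endometrial transformation scored by McPhail Index.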

Oryctolagus cuniculus [6] = assay: Agonist activity at progesterone receptor in sc dosed estrogen-primed immature New Zealand White rabbit assessed as stimulation of progesterone-induced endometrial transformation by McPhail assay; assay type: functional, organism-based
Summary of the method: (§2)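 Immature rabbits primed with estrogen, dosed sc without progesterone. Endometrial transformation scored by McPhail Index.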

Rattus norvegicus = assay: Antagonist activity at progesterone receptor in orally dosed ovariectomized Sprague-Dawley rat assessed as reversal of R5020-induced down-regulation of estradiol-induced increase in complement 3 mRNA expression by C3 rat uterine assay; assay type: functional; settings: po
Summary of the method: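 Ovariectomized rats dosed orally (mg/kg dose response). Estrogen (E2, 0.05 mg/kg) induces complement C3 mRNA in uterus. Progestin R5020 (0.1 mg/kg) down-regulates it. Read-out is reversal of the R5020 effect, expressed as fold over asoprisnil (5 mg/kg). ED50 derived from the dose response.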

Oryctolagus cuniculus [7] = assay: Agonist activity at progesterone receptor in estrogen-primed immature New Zealand White rabbit assessed as stimulation of progesterone-induced endometrial transformation at 30 mg/kg, sc by McPhail assay; assay type: functional, organism-based; set-up: dose 30 mg/kg; summary of the method: as §2

| Ki (Progesterone receptor [1]) | Ki (Androgen receptor) | IC50 (Progesterone receptor [2]) | inhibition [3] | inhibition [4] | Activity (Oryctolagus cuniculus [6]) | SMILES | Activity (Oryctolagus cuniculus [5]) | ED50 (Rattus norvegicus) | Activity (Oryctolagus cuniculus [7]) |
| --- | --- | --- | --- | --- | --- | --- | --- | --- | --- |
| 464 nM | 211 nM | 715 nM | 89.7% | 62.9% |  | C[C@@](c1ccc(F)cc1F)(c1c[nH]c2c(NS(C)(=O)=O)cccc12)C1CC1 |  |  |  |
| 1230 nM | 676 nM | 2020 nM | 94.5% | 87% |  | C[C@](c1ccc(F)cc1F)(c1c[nH]c2c(NS(C)(=O)=O)cccc12)C1CC1 |  |  |  |
|  |  |  |  |  | inactive | CC#C[C@]1(O)CC[C@H]2[C@@H]3CCC4=CC(=O)CCC4=C3[C@@H](c3ccc(N(C)C)cc3)C[C@@]21C | Active |  |  |
|  |  |  |  |  |  | COC[C@]1(OC)CC[C@H]2[C@@H]3CCC4=CC(=O)CCC4=C3[C@@H](c3ccc(/C=N/O)cc3)C[C@@]21C [ASOPRISNIL] | Active | 0.31 mg/kg | Active |
